The values below come from ChEMBL document CHEMBL1153568, “Synthesis and anticonvulsant activity of N-(2-hydroxyethyl) cinnamamide derivatives” (Eur J Med Chem, 2009).

Series [1] relates to Mus musculus. Kind of series: Anticonvulsant activity in Kunming mouse assessed as protection against maximal electroshock-induced seizures at 300 mg/kg, ip after 4 hrs. The class given is functional, organism-based. Also noted: dose 300 mg/kg. The method in brief: (§1)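 Maximal electroshock test in mice, five per group, dosed i.p. with suspension in 1:19 DMSO/saline plus 0.5% methylcellulose; seizures evoked at 0.5 h or 4 h after dosing. Protection defined as abolition of hind leg tonic maximal extension; scored as number protected/number tested.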
(In the maximal electroshock model the usual endpoint is tonic extension of the hind limbs.)

Series [2] is described as follows: Neurotoxicity in ip dosed Kunming mouse by rotarod test. It is filed as toxicity, organism-based. The following applies: in vivo. Background: In the rotarod test animals must keep their balance on a rotating rod.
The test system of series [3] is Mus musculus. Kind of series: Anticonvulsant activity in ip dosed Kunming mouse assessed as protection against maximal electroshock-induced seizures. The class given is functional. In a few lines: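 Phase II quantification: mice (ten per dose) dosed i.p. with compound suspended in 1:19 DMSO/saline, 0.5% methylcellulose; MES given 30 min later, protection being abolition of hind leg tonic extension. ED50, dose protecting 50% of animals, reported with 95% confidence limits.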

The subject of series [4] is Mus musculus. Kind of series: Anticonvulsant activity in Kunming mouse assessed as protection against maximal electroshock-induced seizures at 30 mg/kg, ip after 4 hrs. The class given is functional, organism-based. Also noted: dose 30 mg/kg. In a few lines: as §1
Series [5] deals with Mus musculus. The experiment in a line: Protective index, ratio of TD50 for neurotoxicity to ED50 for anticonvulsant activity in ip dosed Kunming mouse. The class given is functional.
The subject of series [6] is Mus musculus. Kind of series: Anticonvulsant activity against subcutaneous pentylenetetrazole-induced seizures in Kunming mouse assessed as clonic seizures of at 50 mg/kg, ip after 0.5 hrs. It is filed as functional. The method in brief:
(§2)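 Test agent given i.p. (suspension in 1:19 DMSO/saline, 0.5% methylcellulose); 30 min later PTZ 85 mg/kg in saline given sc. Animals kept in individual cages, watched 30 min; clonic seizures, tonic seizures and deaths counted, expressed as percent.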

Series [7] has as its system Mus musculus. The experiment in a line: Toxicity in Kunming mouse assessed as 3-mercaptopropionic acid-induced lethality at 50 mg/kg, ip after 0.5 hrs. The following applies: in vivo. Also noted: dose 50 mg/kg, route intraperitoneal. It is filed as organism-based. In a few lines:
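Compound given i.p. at 50 mg/kg as a suspension in 1:19 (vol/vol) DMSO/saline (0.9% NaCl) with 0.5% methylcellulose. At 30 min, 3-mercaptopropionic acid at 60 mg/kg in saline was injected sc. Convulsion latency and duration, and the latency and percentage of lethality, were recorded over the following 1 h.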

Series [8] relates to Mus musculus. The experiment in a line: Anticonvulsant activity against 3-mercaptopropionic acid-induced seizures in Kunming mouse assessed as tonic seizures of at 50 mg/kg, ip after 0.5 hrs. The class given is functional. The settings on record: route intraperitoneal. The method in brief: (§3)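 Mice given test agent i.p. as suspension in 1:19 DMSO/saline with 0.5% methylcellulose; 30 min later 60 mg/kg 3-mercaptopropionic acid in saline injected sc. Latency and duration of convulsions, latency and percentage lethality recorded over 1 h after convulsant; clonic and tonic seizure incidence reported as percent of animals.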

The subject of series [9] is Mus musculus. The experiment in a line: Anticonvulsant activity against thiosemicarbazide-induced seizures in Kunming mouse assessed as clonic seizures of at 50 mg/kg, ip after 2.5 hrs. The settings on record: route intraperitoneal. It is filed as functional.
Series [10] relates to Mus musculus. The experiment in a line: Toxicity in Kunming mouse assessed as thiosemicarbazide-induced lethality at 50 mg/kg, ip after 2.5 hrs. It is filed as organism-based. Also noted: dose 50 mg/kg, route intraperitoneal. The settings on record: in vivo.
Series [11] has as its system Mus musculus. Kind of series: Anticonvulsant activity against subcutaneous pentylenetetrazole-induced seizures in Kunming mouse assessed as tonic seizures of at 50 mg/kg, ip after 0.5 hrs. The class given is functional. In a few lines: as §2
For series [12], the system named is Mus musculus. The experiment in a line: Toxicity in Kunming mouse assessed as subcutaneous pentylenetetrazole-induced lethality at 50 mg/kg, ip after 0.5 hrs. The class given is organism-based. Also noted: dose 50 mg/kg. The settings on record: in vivo, sc. The method in brief: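 Test article at 50 mg/kg i.p. in 1:19 (vol/vol) DMSO/saline with 0.5% methylcellulose. After 30 min, pentylenetetrazole at 85 mg/kg in saline was given sc. Animals were caged individually and watched for 30 min, with clonic and tonic seizures and deaths counted.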

Series [13] relates to Mus musculus. The experiment in a line: Anticonvulsant activity against thiosemicarbazide-induced seizures in Kunming mouse assessed as tonic seizures of at 50 mg/kg, ip after 2.5 hrs. The following applies: route intraperitoneal. The class given is functional.
The test system of series [14] is Mus musculus. Kind of series: Anticonvulsant activity against 3-mercaptopropionic acid-induced seizures in Kunming mouse assessed as clonic seizures of at 50 mg/kg, ip after 0.5 hrs. It is filed as functional. The settings on record: route intraperitoneal. The method in brief: as §3
In series [15] the test system is Mus musculus. Kind of series: Anticonvulsant activity in Kunming mouse assessed as protection against maximal electroshock-induced seizures at 30 mg/kg, ip after 30 mins. It is filed as functional, organism-based. Also noted: dose 30 mg/kg. The method in brief:
as §1

The subject of series [16] is Mus musculus. Kind of series: Anticonvulsant activity in Kunming mouse assessed as protection against maximal electroshock-induced seizures at 100 mg/kg, ip after 4 hrs. The class given is functional, organism-based. Also noted: dose 100 mg/kg. The method in brief:
as §1

The test system of series [17] is Mus musculus. Kind of series: Toxicity in Kunming mouse assessed as isoniazid-induced lethality at 50 mg/kg, ip after 0.5 hrs. Also noted: dose 50 mg/kg, route intraperitoneal. The settings on record: in vivo. It is filed as organism-based. In a few lines: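 Mice were dosed i.p. at 50 mg/kg with a suspension in 1:19 (vol/vol) DMSO/saline containing 0.5% methylcellulose. Isoniazid (250 mg/kg, i.p.) was given 30 min later. Mice were then housed singly and observed for 1 h, scoring clonic seizures, tonic seizures and deaths.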

The subject of series [18] is Mus musculus. Kind of series: Anticonvulsant activity against isoniazid-induced seizures in Kunming mouse assessed as tonic seizures of at 50 mg/kg, ip after 0.5 hrs. The class given is functional. The settings on record: route intraperitoneal. The method in brief:
(§4)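 Compounds suspended in 1:19 DMSO/saline containing 0.5% methylcellulose and given i.p.; after 30 min mice received isoniazid 250 mg/kg i.p., a dose convulsing 100% of animals. Each mouse housed singly and observed 1 h; percent of animals with clonic and tonic seizures, and lethality, recorded.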

In series [19] the test system is Mus musculus. Kind of series: Anticonvulsant activity against isoniazid-induced seizures in Kunming mouse assessed as clonic seizures of at 50 mg/kg, ip after 0.5 hrs. It is filed as functional. The settings on record: route intraperitoneal. In a few lines:
as §4

Series [20] concerns Mus musculus. The experiment in a line: Anticonvulsant activity in Kunming mouse assessed as protection against maximal electroshock-induced seizures at 100 mg/kg, ip after 30 mins. The class given is functional, organism-based. Also noted: dose 100 mg/kg. The method in brief:
as §1

Active and inactive are the calls of the source.

As for `O=C(Cc1ccccc1)NCCO`, in the series with Mus musculus [1], the result was inactive.
As to `O=C(/C=C/c1ccccc1F)NCCO`, the TD50 (commonly the 50% point of the dose-response relation for the toxic effect studied) in series [2] is 219 mg/kg. The 50% effective dose (ED50) (as a rule, the dose at which the effect has come halfway, by size or by number of responders) with Mus musculus [3] was found to be 35.3 mg/kg. Moreover, the result in the series with Mus musculus [4] was inactive. Further, in the series on Mus musculus [5], the “Ratio TD50/ED50” value was determined as 6.2.
On to `O=C(NCCO)c1ccccc1`, for which the outcome in the series with Mus musculus [1] was inactive.
As to `O=C(/C=C/c1cccc(F)c1)NCCO`, the Activity in the series on Mus musculus [6] was 100%; with Mus musculus [7] it was 50%; in the series with Mus musculus [8], 30%; in the series with Mus musculus [9] it was 100%; in the series with Mus musculus [10], 40%; with Mus musculus [11] it was 40%. For the same molecule, the Activity came to 20% in the series on Mus musculus [12], 50% in the series on Mus musculus [13] and 100% with Mus musculus [14]. Moreover, the TD50 in series [2] was found to be 211 mg/kg. For the same molecule, the ED50 with Mus musculus [3] was 17 mg/kg. Also, the result in the series with Mus musculus [4] was inactive. For the same molecule, in the series with Mus musculus [5], the “Ratio TD50/ED50” value is reported as 12.4. The outcome in the series with Mus musculus [15] was Active.
`O=C(/C=C/c1ccc(Cl)cc1)NCCO` yielded a TD50 in series [2] of 98.4 mg/kg. Besides, the result in the series on Mus musculus [16] was inactive. Further, in the series on Mus musculus [3], the ED50 was 73.4 mg/kg. For the same molecule, in the series on Mus musculus [5], the “Ratio TD50/ED50” value is reported as 1.3.
`O=C(/C=C/c1cccc(Cl)c1)NCCO` returned a TD50 in [2] of 127 mg/kg. Moreover, the ED50 in the series with Mus musculus [3] came out at 25 mg/kg. For the same molecule, the outcome in the series on Mus musculus [4] was inactive. The Activity in the series on Mus musculus [17] was found to be 20%. For the same molecule, the “Ratio TD50/ED50” value with Mus musculus [5] is 5.1.
Regarding `O=C(/C=C/c1ccc(Cl)cc1Cl)NCCO`, the result in the series with Mus musculus [1] was inactive.
Take `COc1ccc(/C=C/C(=O)NCCO)cc1`: the result with Mus musculus [16] was inactive.
Take `O=C(/C=C/c1ccccc1)NCCO` [IDROCILAMIDE]: the Activity in the series on Mus musculus [6] is on record as 100%; in the series on Mus musculus [7], 10%; in the series on Mus musculus [18], 70%; with Mus musculus [8], 10%; in the series with Mus musculus [9], 100%; in the series on Mus musculus [10], 30%. For the same molecule, the Activity in the series on Mus musculus [19] was 100%; with Mus musculus [11] it was 20%; in the series on Mus musculus [17] it was 20%; with Mus musculus [12] it was 10%; in the series on Mus musculus [13], 40%; with Mus musculus [14] it was 100%. For the same molecule, the TD50 in series [2] turned out to be 155 mg/kg. Also, the ED50 in the series with Mus musculus [3] amounted to 17.7 mg/kg. The result in the series with Mus musculus [4] was inactive. Further, the “Ratio TD50/ED50” value in the series with Mus musculus [5] is 8.8.
Turning to `O=C(CCc1ccccc1)NCCO`, the outcome with Mus musculus [1] was inactive.
For `NC(=O)N1c2ccccc2C=Cc2ccccc21` [CARBAMAZEPINE], the Activity in the series with Mus musculus [6] turned out to be 100%; in the series on Mus musculus [18], 0%; with Mus musculus [8] it was 0%; with Mus musculus [9], 100%; in the series on Mus musculus [10], 20%; in the series on Mus musculus [19], 50%. For the same molecule, the Activity in the series on Mus musculus [11] is on record as 0%; in the series on Mus musculus [17], 0%; in the series on Mus musculus [12], 10%; in the series on Mus musculus [13], 0%; with Mus musculus [14], 100%. In the series on Mus musculus [3], the ED50 came out at 8.8 mg/kg.
Turning to `Cc1ccc(/C=C/C(=O)NCCO)cc1`, the result with Mus musculus [16] was inactive.
For the molecule `O=C(/C=C/c1ccc2c(c1)OCO2)NCCO`, the TD50 in [2] turned out to be 105 mg/kg. The ED50 in the series on Mus musculus [3] is 32.4 mg/kg. The outcome in the series on Mus musculus [4] was inactive. Further, in the series on Mus musculus [5], the “Ratio TD50/ED50” value was 3.3.
`O=C(/C=C/c1ccccc1Br)NCCO` yielded a TD50 in series [2] of 228 mg/kg. The result with Mus musculus [16] was inactive. Also, the ED50 in the series on Mus musculus [3] is 68.2 mg/kg. For the same molecule, in the series with Mus musculus [5], the “Ratio TD50/ED50” value is on record as 3.3.
For the molecule `O=C(/C=C/c1ccccc1Cl)NCCO`, in the series on Mus musculus [20], the outcome was Active. The same molecule registered a TD50 in series [2] of 152 mg/kg. Moreover, the result in the series on Mus musculus [16] was inactive. Besides, the ED50 in the series with Mus musculus [3] is 59 mg/kg. Further, in the series on Mus musculus [5], the “Ratio TD50/ED50” value was found to be 2.6.
The molecule `O=C(/C=C/c1ccc(Br)cc1)NCCO` had a TD50 in series [2] of 98.3 mg/kg. Besides, in the series on Mus musculus [16], the outcome was inactive. In the series with Mus musculus [3], the ED50 was found to be 76 mg/kg. For the same molecule, in the series on Mus musculus [5], the “Ratio TD50/ED50” value was 1.3.
For `CN(C)c1ccc(/C=C/C(=O)NCCO)cc1`, in series [2], the TD50 was 304 mg/kg. The outcome with Mus musculus [16] was inactive. Besides, the ED50 in the series with Mus musculus [3] is 66.1 mg/kg. Besides, the “Ratio TD50/ED50” value in the series with Mus musculus [5] came to 4.6.
Take `O=C(/C=C/c1ccc(F)cc1)NCCO`: the outcome in the series with Mus musculus [20] was Active. In series [2], the TD50 worked out at 98.3 mg/kg. Further, in the series on Mus musculus [16], the result was inactive. Further, the ED50 in the series with Mus musculus [3] worked out at 45.6 mg/kg. Moreover, in the series on Mus musculus [5], the “Ratio TD50/ED50” value came out at 2.2.
